According to ChEMBL document CHEMBL1123258 (J Med Chem, 1986):
≈ marks a conversion by molar mass, not a printed value. Where “and” joins values, the source holds several entries; their conditions need not be identical. Equal entries are not always repeated.

Legend:
[1] = Compound was evaluated for the percentage of hydrolysis product (aglycon) formed at pH of 7; assay type: ADME; details: pH 7
Method in brief: (§1)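 Stock solutions at 0.6 mg/mL in CH3CN (or CH3OH) were diluted 1:1 with phosphate buffer (pH 7), citrate buffer (pH 4) or 0.1 N HCl-KCl (pH 2). They were held at 23 °C for 22 h, then analysed by reverse-phase HPLC in 0.1 M NaH2PO4-CH3CN (75:25) with 254 nm absorbance. Each value is the amount detected at that time divided by the total detected at start.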

[2] = test system: P388/S; experiment: Compound was evaluated for the growth inhibition of P388/S cells.; assay type: functional, cell-based; details: Mus musculus
Method in brief: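 P388/S is the sensitive line routinely used in screening. Cells were exposed to drug for 48 h before IC50 was determined.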

[3] = Compound was evaluated for the overall absorbance loss at pH of 4; assay type: ADME; details: pH 4; method in brief: as §1
[4] = Compound was evaluated for the percentage of hydrolysis of compound 2 formed at pH of 4; assay type: ADME; details: pH 4; method in brief: as §1
[5] = Compound was evaluated for the change in Tm of isolated helical DNA in solution; assay type: ADME
Method in brief: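 Thermal denaturation of calf thymus DNA, 5.2 × 10⁻⁵ M (P), with drug at 5.2 × 10⁻⁶ M, in 0.01 M phosphate buffer pH 7 with EDTA and 5% Me₂SO. ΔTm = Tm of DNA–drug complex minus Tm of DNA alone.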

[6] = test system: L1210; experiment: Compound was evaluated for the inhibition of RNA synthesis in leukemia L1210 cells; assay type: functional; details: Mus musculus, read-out: ED50 (the source's name)
Method in brief: (§2)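 Actively growing L1210 cells exposed to drug for 3 h; drug dissolved first in Me₂SO, final 1% Me₂SO. Read-out is incorporation of [³H]thymidine into DNA or [³H]uridine into RNA. ED50 is the concentration giving 50% inhibition.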

[7] = Compound was evaluated for the percentage of hydrolysis of compound 2 formed at pH of 2; assay type: ADME; details: pH 2; method in brief: as §1
[8] = Compound was evaluated for the percentage of hydrolysis product (aglycon) formed at pH of 2; assay type: ADME; details: pH 2; method in brief: as §1
[9] = Compound was evaluated for the percentage of hydrolysis of compound 2 formed at pH of 7; assay type: ADME; details: pH 7; method in brief: as §1
[10] = Compound was evaluated for the overall absorbance loss at pH of 2; assay type: ADME; details: pH 2; method in brief: as §1
[11] = Compound was evaluated for the overall absorbance loss at pH of 7; assay type: ADME; details: pH 7; method in brief: as §1
[12] = Compound was evaluated for its stability after 22 hr in solution at pH of 2; assay type: physicochemical; details: pH 2, read-out: Recovery; method in brief: as §1
[13] = organism: Mus musculus; experiment: Compound was evaluated for the antitumor efficacy at optimal dose against P388 in mice; assay type: functional
Method in brief: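 Mice given 10⁶ P388 leukemia cells ip on day 0, then dosed ip on day 1 at the optimal dose. Efficacy expressed as % T/C, the mean survival time of treated over control mice; ≥120% counts as active.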

[14] = Compound was evaluated for the percentage of hydrolysis product (aglycon) formed at pH of 4; assay type: ADME; details: pH 4; method in brief: as §1
[15] = test system: L1210; experiment: Compound was evaluated for the inhibition of DNA synthesis in leukemia L1210 cells; assay type: functional; details: Mus musculus, read-out: ED50 (the source's name); method in brief: as §2
[16] = test system: P388; experiment: Compound was evaluated for the growth inhibition of P388/S, cells.; assay type: functional, cell-based; details: Mus musculus
Method in brief: (§3)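 Growth of P388/S cells, the routine screening line, and of the P388/ADR resistant subline measured after 48-h drug exposure. IC50 is the concentration giving 50% growth inhibition.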

[17] = test system: HeLa; experiment: (§4) Compound was evaluated for the inhibition of colony formation in HeLa cells; assay type: functional, Mus musculus; details: Homo sapiens, read-out: ID50 (the source's name)
Method in brief: (§5)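 Exponentially growing HeLa cells exposed to drug for 24 h, then plated at 50 cells/mL in drug-free medium. Colonies grown 7–10 days at 37 °C in humidified 95:5 air/CO₂, then scored. ID50 is the concentration giving 50% inhibition of colony growth.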

[18] = test system: P388/ADR; experiment: Compound was evaluated for the growth inhibition of P388/ADR cells.; assay type: functional, cell-based; details: Mus musculus; method in brief: as §3
[19] = Partition coefficient in octanol-phosphate buffer at pH 7.4; assay type: physicochemical
Method in brief: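 Drug partitioned between octanol and phosphate buffer pH 7.4. Concentrations in each phase measured by UV absorbance; log P is the log of organic-phase over aqueous-phase concentration.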

[20] = test system: HeLa; experiment: as §4; assay type: functional; details: Homo sapiens, read-out: ID50 (the source's name); method in brief: as §5
[21] = Resistance index was measured as ratio of IC50 of P388/ADR to that of P388/S
[22] = Compound was evaluated for its stability after 22 hr in solution at pH of 4; assay type: physicochemical; details: pH 4, read-out: Recovery; method in brief: as §1
[23] = Compound was evaluated for the percentage of hydrolysis product formed at pH of 7; assay type: ADME; details: pH 7; method in brief: as §1
[24] = Compound was evaluated for the percentage of hydrolysis product formed at pH of 2; assay type: ADME; details: pH 2; method in brief: as §1
[25] = Compound was evaluated for the percentage of hydrolysis product formed at pH of 4; assay type: ADME; details: pH 4; method in brief: as §1
[26] = Compound was evaluated for its stability after 22 hr in solution at pH of 7; assay type: physicochemical; details: pH 7, read-out: Recovery; method in brief: as §1

| Change in Tm [5] | EC50 [6] | EC50 [15] | IC50 [16] | SMILES | Absorbance [3] | Absorbance [10] | Absorbance [11] | remaining at 22 h [12] | T/C [13] | other results |
| --- | --- | --- | --- | --- | --- | --- | --- | --- | --- | --- |
| 12.8 | 580 nM | 1600 nM | 68 nM | COc1cccc2c1C(=O)c1c(O)c3c(c(O)c1C2=O)C[C@@](O)(C(=O)CO)C[C@@H]3O[C@H]1C[C@H](N)[C@H](O)[C@H](C)O1 [DOXORUBICIN] | – | – | – | – | 182% and 273% | IC50 [17]: 0.019 µg/mL (≈ 0.035 µM) |
| 10.7 | 810 nM | 5200 nM | 230 nM | COc1cccc2c1C(=O)c1c(O)c3c(c(O)c1C2=O)C[C@@](O)(C(=O)CO)C[C@@H]3OC1CC(NCCO)C(O)C(C)O1 (stereo partly specified) | – | – | – | – | 157% and 205% | IC50 [18]: 3900 nM; logD [19]: 0.19; IC50 [20]: 0.031 µg/mL (≈ 0.0528 µM); Ratio [21]: 17 |
| – | 120 nM | 650 nM | – | COc1cccc2c1C(=O)c1c(O)c3c(c(O)c1C2=O)C[C@@](O)(C(=O)CO)C[C@@H]3OC1CC2C(OC(CO)N2CCO)C(C)O1 (stereo partly specified) | – | – | – | – | – | – |
| – | – | – | – | COc1cccc2c1C(=O)c1c(O)c3c(c(O)c1C2=O)C[C@@](O)(C(=O)CO)C[C@@H]3OC1CC(N2CCOCC2)C(O)C(C)O1 (stereo partly specified) | 12% | 4% | 4% | 96% | – | remaining at 22 h [22]: 88%; Hydrolysis [23]: < 1%; Hydrolysis [24]: < 1%; Hydrolysis [25]: < 1%; remaining at 22 h [26]: 90% |

| SMILES | Change in Tm [5] | EC50 [6] | EC50 [15] | IC50 [16] | Absorbance [3] | Absorbance [10] | Absorbance [11] | remaining at 22 h [12] | T/C [13] | other results |
| --- | --- | --- | --- | --- | --- | --- | --- | --- | --- | --- |
| COc1cccc2c1C(=O)c1c(O)c3c(c(O)c1C2=O)C[C@@](O)(C(=O)CO)C[C@@H]3OC1CC(N2CCOCC2C#N)C(O)C(C)O1 (stereo partly specified) | 8.7 | 0.53 nM | 3 nM | – | 37% | 67% | 17% | 10% | 262% and 233% | Hydrolysis [1]: 0.3%; IC50 [2]: 0.16 nM; Hydrolysis [4]: 8%; Hydrolysis [7]: 7%; Hydrolysis [8]: 8%; Hydrolysis [9]: 0.8%; Hydrolysis [14]: 0.1% |
